PfM18AAP inh-1 = PfM18AAP inhibitors, malaria aminopeptidase, primary screen, biochemical, QFRET, recombinant enzyme; inhibition, % at 7.35 µM; AID 1822, 2009; 1.2% of 290,000 active; H-Glu-NHMec fluorogenic cleavage; M18 aspartyl aminopeptidase (Plasmodium falciparum 3D7);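 active = inhibition above the campaign mean inhibition over all tested compounds plus 3 SD, cut at about 28% in these data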;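 note: 0% = plate median of test compound wells and 100% = 2 mM ZnCl2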
VIM-2 inhibitor = VIM-2 metallo-beta-lactamase inhibitors, primary screen, biochemical, epi-absorbance readout, Pseudomonas aeruginosa enzyme; 0.89% of 290,000 active; inhibition, % at 5.6 µM; purified VIM-2, nitrocefin hydrolysis, epi-absorbance fluorescence;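 active = inhibition above the mean of all tested compounds plus 3 SD, cutoff set per screening run, cut at about 7.5% in these data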;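 note: red hydrolysis product quenches plate fluorescence so inhibitors raise well fluorescence; 0% = enzyme with DMSO and 100% = DMSO without enzyme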
IMP-1 inh = IMP-1 metallo-beta-lactamase inhibitors, primary screen, biochemical, epi-absorbance readout, Pseudomonas aeruginosa enzyme. metallo-beta-lactamase IMP-1 (Pseudomonas aeruginosa). purified IMP-1, nitrocefin hydrolysis, epi-absorbance fluorescence. inhibition, % at 5.6 µM. 0.45% of 290,000 active;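 active = inhibition above the mean plus 3 SD of all compounds in the same screening run, cut at about 4.5% in these data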;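 note: 0% = IMP-1 with DMSO and 100% = DMSO wells lacking enzyme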
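assay system = purified recombinant IMP-1 metallo-beta-lactamase enzyme | schedule = 15 min preincubation plus 25 min reaction at 25 °C | signal = Epi-absorbance fluorescence, 480 nm excitation, 530 nm emission | read-out basis = percent inhibition from optical density relative to buffer-blank wells | controls = IMP-1 with DMSO as 0%, enzyme-free DMSO as 100%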
CTSL1 counter-1 = Fasciola hepatica cathepsin L1 inhibitors, primary screen, counter-screen for PFM18AAP inhibitor project, biochemical, QFRET, fluorogenic peptide substrate; recombinant F. hepatica cathepsin L1, Z-Leu-Arg-MCA fluorescence; inhibition, % at 5.96 µM; 0.49% of 300,000 active;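 active = inhibition above the mean of all tested compounds plus 3 SD, set per screening campaign, cut at about 17% in these data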;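 note: 0% = plate median of test compound wells and 100% = 1 µM Z-Phe-Ala-diazomethylketone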
PfM18AAP inh-2 = PfM18AAP inhibitors, malaria aminopeptidase, confirmation, biochemical, QFRET, recombinant enzyme, triplicate. H-Glu-NHMec fluorogenic cleavage. 28% of 2,400 active. AID 2170, 2009. inhibition, % at 7.35 µM. shares compounds with PfM18AAP inh-1;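 active = mean inhibition over replicate wells above the hit cutoff set for the earlier primary screen, cut at about 29% in these data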;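 note: 0% = median of test compound wells and 100% = 2 mM ZnCl2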
CTSL1 counter-2 = cathepsin L1 inhibitors, retest, confirmation, counter-screen for PFM18AAP inhibitor project, biochemical, QFRET, triplicate; 2,400 tested, under 10 active; AID 2178, 2009; shares compounds with PfM18AAP inh-1; inhibition, % at 5.96 µM; purified cathepsin L1, Z-Leu-Arg-MCA fluorescence;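 active = average inhibition across replicates above the hit cutoff set in the earlier primary screen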;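 note: 0% = median of test compound wells and 100% = Z-Phe-Ala-diazomethylketone 1 µM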
Target sequence (P07711 whole entry, looked up): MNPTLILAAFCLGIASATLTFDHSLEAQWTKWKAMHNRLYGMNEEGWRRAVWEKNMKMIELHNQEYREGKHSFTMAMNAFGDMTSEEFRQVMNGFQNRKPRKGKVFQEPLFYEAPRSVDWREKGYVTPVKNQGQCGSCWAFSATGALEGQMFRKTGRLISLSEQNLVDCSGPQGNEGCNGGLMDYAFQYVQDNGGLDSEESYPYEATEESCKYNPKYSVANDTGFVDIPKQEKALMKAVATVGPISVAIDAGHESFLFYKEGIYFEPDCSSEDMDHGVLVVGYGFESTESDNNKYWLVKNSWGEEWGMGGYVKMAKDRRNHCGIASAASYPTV
* hit, by the source's call. Compounds with a hit are over-represented: about 2.7% of the library has one in this group of screens.

Screening Oc1ccc(/C=N/N2CCCCC2)cc1O returned PfM18AAP inh-1 65.6*, VIM-2 inhibitor -0.3, IMP-1 inh -3.1, CTSL1 counter-1 -2.0, PfM18AAP inh-2 32.0* and CTSL1 counter-2 -2.1.
Screening CCN(CCCNC(=O)C1CCN(S(=O)(=O)c2cnc[nH]2)CC1)c1cccc(C)c1 returned PfM18AAP inh-1 51.1*, VIM-2 inhibitor -2.1, IMP-1 inh -7.4, CTSL1 counter-1 -1.2, PfM18AAP inh-2 -33.5 and CTSL1 counter-2 -0.6.
Screening CCN1C(=O)N(C)C(N(O)C(=O)NC)C1(C)C (configuration not stated) returned PfM18AAP inh-1 41.8*, VIM-2 inhibitor -1.6, IMP-1 inh -4.1, CTSL1 counter-1 -1.1, PfM18AAP inh-2 -58.8 and CTSL1 counter-2 -4.5.
For CC1CCCC(C)N1/N=C/c1ccc(O)c(O)c1 (configuration not stated) the results were PfM18AAP inh-1 64.1*, VIM-2 inhibitor -3.5, IMP-1 inh -3.5, CTSL1 counter-1 0.8, PfM18AAP inh-2 46.4* and CTSL1 counter-2 0.7.
Screening Cc1ccc(C(=O)NCC(=O)OCC(=O)c2ccc3c(c2)NC(=O)CO3)cc1C returned PfM18AAP inh-1 1.4, VIM-2 inhibitor -0.9, IMP-1 inh -1.1 and CTSL1 counter-1 -22.8.
`Clc1ccc(N=c2ssnc2Cl)nc1` gave PfM18AAP inh-1 38.7*, VIM-2 inhibitor -5.0, IMP-1 inh -2.5, CTSL1 counter-1 7.6, PfM18AAP inh-2 23.5 and CTSL1 counter-2 -4.5.
`Cc1cc(O)cc(O)c1C(=O)Cc1ccccc1` gave PfM18AAP inh-1 -9.4, VIM-2 inhibitor -2.1, IMP-1 inh -0.8 and CTSL1 counter-1 -3.9.
For CC1CCCCC1NC(=O)NC(=O)CCl (configuration not stated) the results were PfM18AAP inh-1 4.8, VIM-2 inhibitor 1.4, IMP-1 inh -0.6 and CTSL1 counter-1 6.7.
For CCC(C)NCCOCCOc1ccc(C)cc1Br (configuration not stated) the results were PfM18AAP inh-1 32.0*, VIM-2 inhibitor -0.9, IMP-1 inh -4.1, CTSL1 counter-1 0.3, PfM18AAP inh-2 -26.5 and CTSL1 counter-2 -0.5.
Screening O=C(NCc1cccnc1)NC1(C(F)(F)F)Oc2ccccc2O1 returned PfM18AAP inh-1 55.3*, VIM-2 inhibitor -4.4, IMP-1 inh -2.1, CTSL1 counter-1 -2.4, PfM18AAP inh-2 -2.4 and CTSL1 counter-2 4.2.
`COc1ccc2c(/C=C/c3cc[n+](C)cc3)c[nH]c2c1` gave PfM18AAP inh-1 7.0, VIM-2 inhibitor 1.1, IMP-1 inh -3.1 and CTSL1 counter-1 5.3.
`COc1ccc(-c2cc(C#N)nc(NN)n2)cc1` gave PfM18AAP inh-1 36.5*, VIM-2 inhibitor -0.7, IMP-1 inh -2.8, CTSL1 counter-1 8.9, PfM18AAP inh-2 36.0* and CTSL1 counter-2 6.0.
Cc1ccc(C(=O)N2CCN(S(=O)(=O)c3ccccc3)CC2)s1 was read as CTSL1 counter-1 -0.5.
`O=C(O)c1cc([N+](=O)[O-])c(N2CCCC2)c([N+](=O)[O-])c1` gave PfM18AAP inh-1 38.1*, VIM-2 inhibitor -3.2, IMP-1 inh -1.9, CTSL1 counter-1 2.4, PfM18AAP inh-2 13.5 and CTSL1 counter-2 0.2.
Screening CC(C)Nc1nc(NC(C)C)nc(N(C#N)C(C)C(=O)N(C)C)n1 (configuration not stated) returned PfM18AAP inh-1 -3.0, VIM-2 inhibitor -1.4 and IMP-1 inh -4.2.
For Cc1ccc(-c2nnc(SCC(=O)CC(=O)Nc3ccccc3)n2C)cc1 the results were PfM18AAP inh-1 1.6, VIM-2 inhibitor 0.9, IMP-1 inh -3.0 and CTSL1 counter-1 0.5.
Screening NNc1ccc2nncn2n1 returned PfM18AAP inh-1 39.8*, VIM-2 inhibitor -1.9, IMP-1 inh -2.6, CTSL1 counter-1 -2.8, PfM18AAP inh-2 38.9* and CTSL1 counter-2 -4.8.
Screening COc1ccc2nc(NC(=O)C3COc4ccccc4O3)sc2c1 (configuration not stated) returned PfM18AAP inh-1 -4.0, VIM-2 inhibitor -3.3, IMP-1 inh -4.2 and CTSL1 counter-1 0.9.
Screening COC(=O)c1ccc(NS(=O)(=O)c2ccc(Cl)cc2)o1 returned PfM18AAP inh-1 6.3, VIM-2 inhibitor 0.6, IMP-1 inh 2.3 and CTSL1 counter-1 4.2.
Screening COc1ccc(NC(=S)NNc2ccc([N+](=O)[O-])cc2S(=O)(=O)Nc2ccc(C)cc2C)cc1 returned PfM18AAP inh-1 39.4*, VIM-2 inhibitor -4.8, IMP-1 inh -4.1, CTSL1 counter-1 1.5, PfM18AAP inh-2 31.9* and CTSL1 counter-2 2.5.
`C/C(=N\NC(=O)c1cccc(F)c1)c1ccc(Br)s1` gave PfM18AAP inh-1 -3.8, VIM-2 inhibitor -2.1, IMP-1 inh -4.8 and CTSL1 counter-1 -0.1.
Screening COC(=O)c1ccc(C(C(=O)NC2CCCCC2)N(Cc2ccc(F)cc2)C(=O)Cc2cccs2)cc1 (configuration not stated) returned PfM18AAP inh-1 -0.7, VIM-2 inhibitor -4.7, IMP-1 inh -3.5 and CTSL1 counter-1 -0.5.
`Clc1ccc(C(Cn2ccnc2)OCc2c(Cl)cccc2Cl)c(Cl)c1` (configuration not stated) gave CTSL1 counter-1 -0.5.
`CC(=O)C1=C(O)C(=O)N(c2ccc(Br)cc2)C1c1ccc(Br)cc1` (configuration not stated) gave PfM18AAP inh-1 4.2, VIM-2 inhibitor -2.7, IMP-1 inh -3.9 and CTSL1 counter-1 4.9.
`C=CCN1C(=O)c2ccc(C(=O)N(C)CC(=O)Nc3cccc(F)c3)cc2C1=O` gave PfM18AAP inh-1 1.9, VIM-2 inhibitor -4.7, IMP-1 inh -3.4 and CTSL1 counter-1 0.5.
`CCOc1ccc(C(=O)n2cnnc2N)cc1` gave PfM18AAP inh-1 48.3*, VIM-2 inhibitor -0.7, IMP-1 inh -0.7, CTSL1 counter-1 -0.5, PfM18AAP inh-2 56.4* and CTSL1 counter-2 1.0.
Screening CCCCOc1ccc(/C=c2\sc3ncnn3c2=O)cc1 returned PfM18AAP inh-1 75.8*, VIM-2 inhibitor 2.3, IMP-1 inh -0.8, CTSL1 counter-1 -1.7, PfM18AAP inh-2 4.4 and CTSL1 counter-2 -0.7.
`CCOc1ccc(NS(=O)(=O)c2ccc(NC(=O)C3CCCO3)cc2)cc1` (configuration not stated) gave PfM18AAP inh-1 0.8, VIM-2 inhibitor -3.3, IMP-1 inh -2.1 and CTSL1 counter-1 -1.7.
For O=C(CN1CCN(c2ccc(O)cc2)CC1)N1CCc2ccccc21 the results were PfM18AAP inh-1 41.8*, VIM-2 inhibitor -0.2, IMP-1 inh -3.0, CTSL1 counter-1 5.5, PfM18AAP inh-2 0.7 and CTSL1 counter-2 4.0.
Screening O=CN/C=C/c1cc(O)ccc1O returned PfM18AAP inh-1 60.8*, VIM-2 inhibitor 3.8, IMP-1 inh -2.3, CTSL1 counter-1 0.3, PfM18AAP inh-2 82.5* and CTSL1 counter-2 0.2.
`CCc1ccc(-c2csc3ncn(CC(=O)N4CCOCC4)c(=O)c23)cc1` gave PfM18AAP inh-1 1.8, VIM-2 inhibitor -1.9, IMP-1 inh -2.3 and CTSL1 counter-1 0.0.

Bioassay records as filed in PubChem.
